Published values of several laboratories.
Lines come from different studies, so protocols differ.
TEC phosphorylated: Tyrosine-protein kinase Tec, phosphorylated (TEC, Homo sapiens, UniProt P42680)
TEC: Tyrosine-protein kinase Tec (TEC, Homo sapiens, UniProt P42680)

Compound	target	test	setting	endpoint	result
Cc1cnc(NC2CCOCC2)nc1-n1cnc(C(=O)NC(CN)c2cc(F)cc(Cl)c2)c1 (centres unmarked)	TEC phosphorylated	enzyme activity, inhibitor, radiometric	1 µM	remaining activity	102%
Nc1ncnc2occ(-c3ccc(NC(=O)Nc4cc(C(F)(F)F)ccc4F)cc3)c12	TEC	cell-free assay, inhibitor	20 µM	remaining signal	53%
Cc1sc(C(=O)NC2COC2)cc1-n1cc(NC(=O)Nc2c(F)cccc2Cl)cn1	TEC	enzyme activity, inhibitor	10 µM	remaining activity	91.1%
Cc1ccc(NC(=O)c2ccc(C)c(C(F)(F)F)c2)cc1C#Cc1nn(C2CCC(O)CC2)c2ncnc(N)c12 (centres unmarked)	TEC phosphorylated	enzyme activity, inhibitor	10 µM	remaining activity	24%
Cc1ccc(C(=O)Nc2ccc(CN3CCN(C)CC3)c(C(F)(F)F)c2)cc1C#Cc1cnc2cccnn12	TEC	enzyme activity	23.5 nM	remaining activity	84%
CN(c1ccnc(CNc2nc(Nc3ccc4c(c3)CC(=O)N4)ncc2C(F)(F)F)n1)S(C)(=O)=O	TEC	cell-free assay, competition with immobilised ligand	1 µM	remaining binding	100%
Cc1ccc(C(=O)NCc2ccsc2)cc1C#Cc1cn(C(C)C)c2ncnc(N)c12	TEC phosphorylated	enzyme activity, inhibitor	1 µM	activity vs control	107%
Cc1cc(NC(=O)c2cccc3cc(-c4cccc5[nH]nc(N)c45)ccc23)ccc1F	TEC phosphorylated	enzyme activity, inhibitor	0.1 µM	activity vs control	90%
Oc1cccc(-c2nc(N3CCOCC3)c3oc4ncccc4c3n2)c1	TEC	cell-free assay	0.5 µM	remaining signal	113%
O=C(N[C@@H](C1CC1)C(F)(F)F)c1cc(-c2cnn3cc(-c4ccc(F)cc4)cnc23)cs1	TEC	enzyme activity, inhibitor, radiometric	40 nM	inhibition	0%
O=C(O)c1cc(-c2ccc(C3CCNCC3)cc2)c2ccc(-c3ccc(C(F)(F)F)cc3)cc2c1	TEC	cell-free assay, competition with immobilised ligand	1 µM	remaining binding	100%
C[S+]([O-])c1ccc(-c2nc(-c3ccncc3)c(-c3ccc(F)cc3)[nH]2)cc1 (centres unmarked)	TEC	cell-free assay	0.5 µM	remaining signal	113%
CN([C@@H]1CCc2c(CC(=O)O)c3ccccc3n2C1)S(=O)(=O)c1ccc(F)cc1	TEC	cell-free assay, competition with immobilised ligand	1 µM	remaining binding	100%
O=C(Nc1cnn(-c2csc(C(=O)NC3COC3)c2)c1)Nc1c(F)cccc1Cl	TEC	enzyme activity, inhibitor	5 µM	remaining activity	97.7%
NS(=O)(=O)c1cc(NC(=O)C2(c3ccccc3Cl)CC2)ccc1Oc1cccc(Cl)c1	TEC	binding, competition with immobilised ligand	1 µM	remaining binding	81%
O=C1NC(=O)c2cc(Nc3ccc(F)cc3)c(Nc3ccc(F)cc3)cc21	TEC	cell-free assay	0.5 µM	remaining signal	102%
O=C(O)[C@@H]1[C@@H](Cn2nnc3ccccc3c2=O)CC[C@H]1C(=O)c1ccc(OCCC2CCOCC2)cc1	TEC	binding, competition with immobilised ligand	1 µM	remaining binding	95%
CC(C)(O)[C@H]1CC[C@H](Nc2ccc3ncc(-c4cccc(C(F)(F)F)c4)n3n2)CC1	TEC	enzyme activity, inhibitor	1 µM	remaining activity	104%
CC(C)(C)c1nc2c(s1)c1nc(N)ncc1c1ccc(NS(=O)(=O)c3c(F)cccc3F)c(F)c12	TEC	enzyme activity, inhibitor, radiometric	1 µM	remaining activity	87%
CC(=O)N1CCC(c2ccc(C(=O)NC(=N)N)cc2C(F)(F)F)CC1	TEC	binding, competition with immobilised ligand	1 µM	remaining binding	100%
